Where two headings read alike, the source gives them in different places.
Assays:
[1] = biological target: T1, dog M1 (Canis lupus familiaris, UniProt A0A8I3RVA9); assay: Calcium mobilization assay, low expression M1 dog line; format: cell-based
T1 sequence (A0A8I3RVA9 1-460): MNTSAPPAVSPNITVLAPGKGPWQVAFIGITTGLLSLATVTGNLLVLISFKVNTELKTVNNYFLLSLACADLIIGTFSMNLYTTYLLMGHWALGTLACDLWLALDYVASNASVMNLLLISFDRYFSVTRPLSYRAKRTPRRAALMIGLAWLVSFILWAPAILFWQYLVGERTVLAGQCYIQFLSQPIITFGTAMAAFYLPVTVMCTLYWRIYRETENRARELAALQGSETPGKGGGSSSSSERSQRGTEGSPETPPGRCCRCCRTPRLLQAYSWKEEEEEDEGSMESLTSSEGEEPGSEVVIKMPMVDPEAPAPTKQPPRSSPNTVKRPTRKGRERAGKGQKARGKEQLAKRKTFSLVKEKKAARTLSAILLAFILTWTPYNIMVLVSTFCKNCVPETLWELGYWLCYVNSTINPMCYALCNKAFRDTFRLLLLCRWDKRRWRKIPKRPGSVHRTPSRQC

[2] = test system: human M2–M5; assay: Calcium mobilization selectivity, human M2–M5; format: cell-based; details: Figure 4A
Procedure, shortened: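 Muscarinic receptor-expressing CHO cells were plated at 20,000 cells/well in medium without G418 the day before. They were loaded with 1.15 μM Fluo-4 AM for 45 min at 37 °C in HBSS with 20 mM HEPES and 2.5 mM probenecid. Test compound (10-point 1:3 series, top final 30 μM) was added for 2.5 min, then EC20 ACh for 1 min. Calcium flux was fitted with a four-parameter logistic curve.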

[3] = test system: layer V medial prefrontal cortex fEPSPs; assay: Extracellular field electrophysiology in layer V prelimbic mPFC slices; design: species or system mouse
Procedure, shortened: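 Coronal prelimbic slices (400 μm) recovered in NMDG-HEPES solution (pH 7.3) for 8–10 min at 32 °C, then were perfused with ACSF at 2 mL/min and 30–32 °C. Layer V fEPSPs were evoked from layers II–III (200 μs, 0.05 Hz) or optically in ChR2-injected mice. Compound alone was bath-applied for 20 min. Alternatively, 10 μM compound was applied for 10 min, then with 3 μM OxoM for 10 min. Slope was measured 46–50 min after washout.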

[4] = Plasma protein binding by equilibrium dialysis, human; format: in vitro ADME; details: pH 7.4
Procedure, shortened: (§1)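 Plasma spiked with test article was dialysed against 25 mM phosphate buffer, pH 7.4, by equilibrium dialysis for 4 h at 37 °C with shaking. Aliquots from each chamber were matrix-matched, extracted with ice-cold acetonitrile, centrifuged and quantified by LC/MS/MS.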

[5] = Plasma protein binding by equilibrium dialysis, rat; format: in vitro ADME; details: pH 7.4
Procedure, shortened: as §1

[6] = Plasma protein binding by equilibrium dialysis, cyno; format: in vitro ADME; details: cynomolgus monkey, pH 7.4
Procedure, shortened: as §1

[7] = biological target: cytochrome P450 2C9 (Homo sapiens, UniProt P11712); assay: CYP450 inhibition in human liver microsomes, 2C9; format: in vitro ADME
Chain of cytochrome P450 2C9 (P11712 whole entry): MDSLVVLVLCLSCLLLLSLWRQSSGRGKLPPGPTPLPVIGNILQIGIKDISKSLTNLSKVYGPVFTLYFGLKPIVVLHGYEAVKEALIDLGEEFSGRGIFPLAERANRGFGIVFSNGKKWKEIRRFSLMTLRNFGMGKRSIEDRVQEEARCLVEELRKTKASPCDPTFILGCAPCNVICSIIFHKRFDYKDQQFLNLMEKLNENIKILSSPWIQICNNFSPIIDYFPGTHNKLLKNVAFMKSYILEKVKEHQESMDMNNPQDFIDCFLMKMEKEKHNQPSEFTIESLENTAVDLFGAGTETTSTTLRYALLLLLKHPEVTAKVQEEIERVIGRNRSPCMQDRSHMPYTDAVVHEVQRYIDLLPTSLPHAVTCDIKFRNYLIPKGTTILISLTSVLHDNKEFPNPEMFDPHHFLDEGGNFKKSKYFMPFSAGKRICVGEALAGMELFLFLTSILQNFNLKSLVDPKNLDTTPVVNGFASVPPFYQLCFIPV

[8] = biological target: cytochrome P450 2D6 (Homo sapiens, UniProt P10635); assay: CYP450 inhibition in human liver microsomes, 2D6; format: in vitro ADME
Chain of cytochrome P450 2D6 (P10635 whole entry): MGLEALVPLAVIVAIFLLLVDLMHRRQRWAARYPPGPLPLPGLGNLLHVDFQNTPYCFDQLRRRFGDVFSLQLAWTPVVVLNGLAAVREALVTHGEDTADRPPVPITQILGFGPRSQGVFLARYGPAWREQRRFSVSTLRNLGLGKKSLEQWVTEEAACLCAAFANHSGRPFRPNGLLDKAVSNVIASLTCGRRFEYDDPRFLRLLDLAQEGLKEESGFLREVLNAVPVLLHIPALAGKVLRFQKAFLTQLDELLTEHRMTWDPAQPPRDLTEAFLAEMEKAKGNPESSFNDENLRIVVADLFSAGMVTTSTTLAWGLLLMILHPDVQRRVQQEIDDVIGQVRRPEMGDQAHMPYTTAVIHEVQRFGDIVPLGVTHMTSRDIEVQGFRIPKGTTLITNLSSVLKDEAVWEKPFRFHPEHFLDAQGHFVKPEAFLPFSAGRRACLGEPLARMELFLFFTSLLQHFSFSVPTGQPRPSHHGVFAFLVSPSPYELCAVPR

[9] = Mouse plasma-brain exposure; format: in vivo; details: male, C57BL/6J, brain and plasma, intraperitoneal, 100 mg/kg
Procedure, shortened: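 Male C57BL/6J mice aged 7–9 weeks were dosed i.p. with test compound in 10% Tween 80 (1–10 mg/mL, 10 mL/kg). Brain and trunk blood were collected at 0.25 h. Brains were washed in cold saline and frozen on dry ice. EDTA plasma was separated, and both matrices were analysed by LC/MS/MS.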

[10] = biological target: P-gp (Homo sapiens, UniProt P08183); assay: MDCK P-gp efflux and permeability; format: in vitro ADME
Chain of P-gp (P08183 whole entry): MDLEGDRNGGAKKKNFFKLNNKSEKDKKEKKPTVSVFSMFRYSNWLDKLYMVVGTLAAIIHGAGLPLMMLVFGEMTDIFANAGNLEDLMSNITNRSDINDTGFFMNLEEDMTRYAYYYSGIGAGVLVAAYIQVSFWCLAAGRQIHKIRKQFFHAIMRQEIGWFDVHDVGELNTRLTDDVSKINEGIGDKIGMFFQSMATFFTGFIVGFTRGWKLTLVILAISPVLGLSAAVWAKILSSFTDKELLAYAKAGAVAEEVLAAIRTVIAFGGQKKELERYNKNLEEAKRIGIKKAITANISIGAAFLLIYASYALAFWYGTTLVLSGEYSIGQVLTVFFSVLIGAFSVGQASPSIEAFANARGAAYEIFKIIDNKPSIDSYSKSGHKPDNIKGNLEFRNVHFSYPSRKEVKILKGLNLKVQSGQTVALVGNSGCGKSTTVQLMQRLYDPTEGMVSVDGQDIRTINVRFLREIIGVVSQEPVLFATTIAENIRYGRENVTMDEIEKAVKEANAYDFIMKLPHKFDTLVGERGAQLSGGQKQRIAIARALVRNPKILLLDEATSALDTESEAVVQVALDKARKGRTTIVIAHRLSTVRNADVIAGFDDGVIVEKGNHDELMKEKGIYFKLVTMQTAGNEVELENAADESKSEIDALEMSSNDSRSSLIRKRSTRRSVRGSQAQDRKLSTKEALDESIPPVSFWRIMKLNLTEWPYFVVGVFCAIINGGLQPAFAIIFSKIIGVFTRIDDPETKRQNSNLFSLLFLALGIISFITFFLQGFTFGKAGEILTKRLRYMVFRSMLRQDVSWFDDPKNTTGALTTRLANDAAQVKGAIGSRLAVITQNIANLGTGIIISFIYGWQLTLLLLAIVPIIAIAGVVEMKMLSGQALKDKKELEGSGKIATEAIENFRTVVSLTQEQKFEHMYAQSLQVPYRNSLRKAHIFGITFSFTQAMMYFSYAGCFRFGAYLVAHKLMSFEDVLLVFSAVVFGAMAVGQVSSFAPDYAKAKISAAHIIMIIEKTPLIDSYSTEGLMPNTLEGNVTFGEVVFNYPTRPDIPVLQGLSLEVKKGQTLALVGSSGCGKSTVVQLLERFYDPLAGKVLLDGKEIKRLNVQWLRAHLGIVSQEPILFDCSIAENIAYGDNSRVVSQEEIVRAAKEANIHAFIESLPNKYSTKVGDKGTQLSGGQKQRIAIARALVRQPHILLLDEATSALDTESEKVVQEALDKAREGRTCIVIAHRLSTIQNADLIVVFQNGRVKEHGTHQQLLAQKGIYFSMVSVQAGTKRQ

[11] = Rat PK IV/PO crossover study; format: in vivo
Procedure, shortened: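 Male Sprague–Dawley rats with carotid and jugular cannulae (n = 2) were dosed IV at 1.0 mg/kg in 10% EtOH, 50% PEG 400 and 40% saline. For oral dosing, fasted rats received 3 mg/kg by gavage as a microsuspension in 30% Captisol. Carotid blood was sampled from 0.117 to 24 h, and EDTA plasma was analysed by LC/MS/MS. Parameters came from noncompartmental analysis.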

[12] = Cynomolgus monkey IV/PO PK study; format: in vivo
Procedure, shortened: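 Male cynomolgus monkeys (n = 3) received a single IV bolus of 1 mg/kg in ethanol:PEG400:saline (10:60:30, v/v/v) and a single oral dose of 3 mg/kg in 30% aqueous Captisol. Plasma PK parameters were calculated by noncompartmental analysis.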

[13] = test system: mice; assay: Modified Irwin Toxicology Battery in mice; format: in vivo, mouse; details: 100 mg/kg i.p.
[14] = test system: nonhuman primate (NHP); assay: Nonhuman primate adverse effect assessment; format: in vivo
[15] = test system: rats; assay: Novel object recognition task; format: in vivo, rat
Procedure, shortened: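 Male Sprague–Dawley rats were habituated to the arena. They received vehicle (10% Tween 80) or test compound at 1–10 mg/kg i.p. (1 mL/kg; n = 12) 30 min before a 10 min exposure to two identical objects. After 24 h, one object was replaced by a novel one and exploration was recorded for 3 min. A blinded observer scored exploration, and the recognition index was (novel − familiar)/total exploration time.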

[16] = male, cynomolgus monkey, plasma, intravenous, 1 mg/kg

EC50 ([1]; M1 PAM EC50, dog M1 line, low expression): 0.38 µM | EC50 ([1]; M1 PAM pEC50, dog M1 line, low expression): 0.389 µM | EC50 ([1]; M1 agonist activity EC50, dog M1 line, compound alone): > 10 µM | Emax ([1]; read-out: M1 PAM efficacy, % ACh Max): 78 ± 1% | Emax ([1]; read-out: M1 agonist activity, % ACh Max): 18 ± 0.2% | fraction unbound at 4 h [4]: 0.12 | fraction unbound at 4 h [5]: 0.11 | fraction unbound at 4 h [6]: 0.016 | IC50 [7]: 18.8 µM | IC50 [8]: 29.8 µM | Kp at 0.25 h [9]: 0.67 | Kp uu at 0.25 h [9]: 0.17 | human P-gp substrate ([10]; MDCK): not a human P-gp substrate | Papp ([10]; human, MDCK): 30 ×10⁻⁶ cm/s | efflux ratio ([10]; human, MDCK-MDR1): 0.9 | half-life ([11]; male, Sprague-Dawley, rat, plasma): 1.2 h | Vd ([11]; male, Sprague-Dawley, rat, plasma, intravenous, 1 mg/kg): 1.8 L/kg | clearance ([11]; male, Sprague-Dawley, rat, plasma, iv, 1 mg/kg): 89 mL/min/kg | bioavailability ([11]; male, Sprague-Dawley, rat, plasma, po, 3 mg/kg): 95.9% | half-life ([12]; male, cynomolgus monkey, plasma, 1 mg/kg): 4.2 h | Vd [12, 16]: 1 L/kg | clearance [12, 16]: 18 mL/min/kg | bioavailability ([12]; male, cynomolgus monkey, plasma, po, 3 mg/kg): 37%
SMILES: O=C(N[C@H]1CCCC[C@@H]1O)[C@H]1CN(Cc2ccc(-n3cccn3)cc2)c2ccccc2O1 [VU0486846, (2R)-N-[(1S,2S)-2-Hydroxycyclohexyl]-4-[(4-pyrazol-1-ylphenyl)-methyl]-2,3-dihydro-1,4-benzoxazine-2-carboxamide]
Activity at human M2–M5 (selectivity) [2]: highly selective | Activity at human M2–M5 (selectivity) ([2]; listed as 16): inactive | Magnitude of LTD, PAM + CCh vs CCh alone ([3]; 3 μM VU0486846 + 10 μM CCh, electrically evoked, p < 0.05): significant increase in the magnitude of LTD | Change in fEPSP slope, compound alone (agonist activity in PFC) ([3]; 3 μM bath application 20 min, electrically evoked layer V fEPSPs): no significant change | Magnitude of LTD, PAM + OxoM vs OxoM alone ([3]; 10 μM VU0486846 + 3 μM OxoM, optically evoked, p < 0.05): significantly enhanced | Adverse events or cholinergic side effects in PK study ([11]; rat PK study): No adverse events or cholinergic side effects | Adverse events or cholinergic side effects in PK study ([12]; cynomolgus monkey PK study): No adverse events or cholinergic side effects | free brain levels [13]: 342 nM | free plasma levels [13]: 2000 nM | total brain levels [13]: 12.2 µM | total plasma levels [13]: 18.2 µM | Cholinergic side effects or adverse effects ([13]; 3 h evaluation period): did not produce any cholinergic side effects or pronounced adverse effects | total plasma levels [14]: ~ 2 μM | Adverse effects ([14]; at achieved plasma levels): without any adverse effects | Effect on recognition memory ([15]; 1–10 mg/kg i.p.): dose-dependently enhanced recognition memory | minimum effective dose, novel object recognition ([15]; i.p., 30 min pretreatment, memory assessed 24 h later): 3 mg/kg

Source: PMC6146057 (ACS chemical neuroscience, 2018)
